Calls of active or inactive are those of the source.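 How the source made its calls: active means compounds whose fitted half-maximal concentration for reducing fibroblast viability is 100 µM or lower; inactive means the rest.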
Assay: inhibition of LL 47 lung fibroblast growth, concentration-response curve, selectivity screen for endothelial cell growth inhibitor project, cellular system, ATP luminescence readout (AID 821);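 further: 100% = median of untreated cell-only wells and 0% = no luminescence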
Details: LL 47 lung fibroblast viability, ATP luminescence; at 20 µM (top of the series)
How it was run: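 assay system = LL 47 human lung fibroblasts | quantity = 1,150 cells per well | compound = dose series 0.039–20 µM final, 0.2% DMSO | incubation = overnight cell settling, then 72 h compound exposure at 37 °C | signal = CellTiter-Glo luminescence readout of viable cells | read-out basis = % viability versus median cell-only wells, four-parameter EC50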
With CCN1CCN(c2ncc(C(=O)Nc3cc(Cl)c(OC)cc3OC)c3ccccc23)CC1 the viability was 103% (inactive). For COC(=O)C1=C(C)N=c2s/c(=C3\C(=O)Nc4ccccc43)c(=O)n2C1c1ccccc1 (centres undefined), the viability was 80.9% (inactive). For Cc1cccc(-c2nc(CN3CCCC(C(=O)NC4CCCCCC4)C3)c(C)o2)c1 (centres undefined), the viability was 90.9% (inactive). With CN1C(=O)C(O)(CC(=O)c2cccc(-n3cccc3)c2)c2ccccc21 (centres undefined) the viability was 93.7% (inactive). For Cc1cc(C)c2oc(-c3cccc(NC(=O)c4ccc(F)cc4)c3)nc2c1, the viability was 104% (inactive). In the case of O=C(CCSc1ccc(Cl)cc1)N1CCN(c2ncccn2)CC1, the viability is reported as 96.4% (inactive). With CCn1nc(C(=O)NC2=NCCS2)c2ccccc2c1=O the viability was 103% (inactive). For Cc1sc2nc(SCC(=O)NCc3ccco3)n(Cc3ccccc3)c(=O)c2c1C, the viability was 98.4% (inactive). In the case of Cc1ccc(S(=O)(=O)c2c(C)nn(C(C)(C)C)c2OC(=O)c2ccc(Br)o2)cc1, the viability is reported as 103% (inactive). In the case of CCOC(=O)c1c(CN2CCN(c3ccccc3)CC2)oc2ccc(O)cc12, the viability is reported as 83.2% (inactive). For CC12CCC(=O)C=C1CCC1C2CCC2(C)C(O)CCC12 (centres undefined), the viability was 95.3% (inactive). With COc1ccc2nc(NC(=O)CSC3=NCCS3)sc2c1 the viability was 110% (inactive). With Clc1ccc(Cn2cc(/C=N/n3cnnc3)c3ccccc32)c(Cl)c1 the viability was 99% (inactive). With C/C(=N\O)c1ccc2c3ccccc3n(C)c2c1 the viability was 111% (inactive). For CCCS(=O)(=O)N1CCC(C(=O)N2CCC3(CC2)OCCO3)CC1, the viability was 97.5% (inactive). In the case of Cc1nc2sccn2c(=O)c1CCN1CCC(=C(c2ccc(F)cc2)c2ccc(F)cc2)CC1, the viability is reported as 91.4% (inactive). With COc1cccc(-c2cc(C(=O)Nc3cc(C)n(Cc4ccc(Cl)cc4)n3)no2)c1 the viability was 92% (inactive). With CNC(=O)c1ccc(-c2sc3nc(N4CCOCC4)c4c(c3c2N)CCCC4)o1 the viability was 90.4% (inactive). In the case of Cc1cc(C)n(-c2nc(Nc3ccccc3C)nc(-n3nc(C)cc3C)n2)n1, the viability is reported as 97.1% (inactive). With O=C(CSc1ccc2c(c1)OCCO2)Nc1ccc(Cl)cn1 the viability was 94.9% (inactive). For Cc1nc2ccccc2n1CCc1nc2c3ccccc3nc(SCC(=O)NCc3ccco3)n2n1, the viability was 101% (inactive). In the case of CC1(C)CSC(=S)N1S(=O)(=O)c1ccccc1, the viability is reported as 115% (inactive). For CC1(C)Nc2ccc(O)cc2-c2c1ssc2=S, the viability was 92.1% (inactive). With Cc1ccc(Cn2nc(C)c(NC(=O)c3cc(-c4ccc5c(c4)OCO5)on3)c2C)cc1 the viability was 106% (inactive). For CCCn1c(Nc2nc3ccccc3n2C)nc2ccccc21, the viability was 102% (inactive). For COc1ccc(OC)c(-n2nnnc2SCC(=O)Nc2ccc3c(c2)OCCO3)c1, the viability was 103% (inactive). With CC(C)(C)c1ccc(-c2nnc(SCC(=O)O)n2N)cc1 the viability was 103% (inactive). With CCOc1ccc2nc(NC(=O)CN3CCC(n4nnc5cc(F)ccc54)CC3)sc2c1 the viability was 82.7% (inactive). For CCCOC(=O)c1ccc(Oc2cn[nH]c2-c2ccc(OC)cc2O)cc1, the viability was 86.6% (inactive). For CC(Nc1nc(N2CCN(S(C)(=O)=O)CC2)nc2ccccc12)c1ccccc1 (centres undefined), the viability was 92.9% (inactive). With Brc1ccc(-c2csc(NNC3=NCCCCC3)n2)cc1 the viability was 90.2% (inactive). With COc1ccc(Cc2nc(C(=O)Nc3ccc(Cl)cc3)cs2)cc1 the viability was 84.3% (inactive). For Cc1cc(Cl)ccc1OCCCC(N)=O, the viability was 95% (inactive). For Nc1nc2ccccc2n1/N=C/c1ccc(-c2ccccc2)o1, the viability was 111% (inactive). With COC(=O)CSc1nc2ccc(NC(=O)CSc3nnnn3Cc3ccccc3)cc2s1 the viability was 108% (inactive). With OCCN1CCN(c2nc(-c3ccccc3)c3cc(Cl)ccc3n2)CC1 the viability was 85% (inactive). In the case of Cc1cc(C)cc(OC(=O)CS(=O)c2ccc(C(F)(F)F)cc2[N+](=O)[O-])c1 (centres undefined), the viability is reported as 98.3% (inactive). With Oc1ccccc1NCC(O)Cn1ccc2ccccc21 (centres undefined) the viability was 98.6% (inactive). With CCOc1cc(N2CCOCC2)c(OCC)cc1NC(=O)COc1ncnc2ccc(Br)cc12 the viability was 100% (inactive). With O=C(CSc1nnc(-c2cccs2)n1-c1ccccc1)Nc1ccccc1 the viability was 90.4% (inactive). In the case of COC(=O)/C(=C\Nc1ccc(Cl)cc1Cl)NC(=O)c1ccc(Cl)cc1Cl, the viability is reported as 96% (inactive). With CCn1c2c(c3cc(Br)ccc31)CCC/C2=N\O the viability was 85.2% (inactive). With COc1cccc(-c2nnc(Nc3nc4c(F)cccc4s3)o2)c1 the viability was 84.7% (inactive). With Cc1cc(NC(=O)c2cccc(S(=O)(=O)N3CC(c4ccccc4)CC3=O)c2)no1 (centres undefined) the viability was 98.4% (inactive). With O=C1C2C3C=CC(CO)(O3)C2C(=O)N1c1ccccc1-c1ccccc1 (centres undefined) the viability was 91.7% (inactive). With CCOC(=O)c1c(C)[nH]c(C(=O)OC/C(O)=C(\C#N)c2nc3ccccc3[nH]2)c1C the viability was 113% (inactive). In the case of CC(C)c1ccc(C2C3CSCC=C3C(C#N)=C(N)C2(C#N)C#N)cc1 (centres undefined), the viability is reported as 88.4% (inactive). In the case of CCc1cc(-c2n[nH]c(C)c2Oc2ccc(C(C)C)cc2)c(O)cc1O, the viability is reported as 85.5% (inactive). In the case of Cc1ccc(Cn2c(SCC(=O)Nc3cc(C)on3)nc3ccccc3c2=O)cc1, the viability is reported as 80.1% (inactive). With COc1ccc(C(c2sc3ncnn3c2O)N2CC(C)OC(C)C2)cc1OC (centres undefined) the viability was 98.1% (inactive). For COc1ccc2cc3cc(C(=O)NCCc4ccc(OC)c(OC)c4)oc3nc2c1, the viability was 109% (inactive). For O=C(CSc1nnc(-c2cc(-c3cccs3)nc3ccccc23)o1)NC1CCCCC1, the viability was 98.4% (inactive). In the case of O=C(NCc1ccc2c(c1)OCO2)C1CCC(CNS(=O)(=O)c2cccc3nsnc23)CC1 (centres undefined), the viability is reported as 106% (inactive). For CCOC(=O)N1CCN(C(=O)c2nn(-c3ccc(C)cc3)c(=O)c3c2c2ccccc2n3C)CC1, the viability was 100% (inactive). With CC1(C)Cc2c(C#N)c(SCC(=O)c3ccccc3)nc(N3CCOCC3)c2CO1 the viability was 90.1% (inactive). In the case of COc1ccc(CNC(=O)c2cc3c(C)nc4ccccc4c3o2)c(OC)c1, the viability is reported as 88.7% (inactive). For CCCCCCCCOC(=O)C1=C(C)Nc2nnnn2C1c1cccs1 (centres undefined), the viability was 117% (inactive). For COc1ccc2[nH]cc(C(=O)CN3CCN(C4CCCCC4)CC3)c2c1, the viability was 103% (inactive). With O=C(Nc1cccc(-c2nc3ncccc3o2)c1)c1cc2ccccc2o1 the viability was 116% (inactive). With CCOC(=O)c1ccc(NC(=O)CCc2nc(-c3ccc(C)cc3)no2)cc1 the viability was 98.6% (inactive). With Cc1cc(C)n(-c2nc(SCC(=O)N3CCCC3)c3c4c(sc3n2)CCCC4)n1 the viability was 113% (inactive). With CC1(c2ccccc2)CC(C)(C)N2C(=O)C3(C(C#N)=C(N)Oc4cc(O)ccc43)c3cccc1c32 (centres undefined) the viability was 87.7% (inactive). In the case of O=C(CCC1CCCC1)c1c(O)c2ccccc2oc1=O, the viability is reported as 93.9% (inactive). In the case of Nc1c(C(=O)Nc2ccc3c(c2)OCCO3)nnn1CCc1ccccc1, the viability is reported as 82.1% (inactive). For COC(=O)c1ccc(NC(=O)Nc2ccc(F)c(Cl)c2)cc1, the viability was 106% (inactive). In the case of CCCc1nc(SCC(=O)N2CCC(Cc3ccccc3)CC2)c2c(=O)n(C)c(=O)n(C)c2n1, the viability is reported as 106% (inactive). With Cc1cc(N2CCCCC2)nc2ccc(NC(=O)c3ccc(Br)o3)cc12 the viability was 94.4% (inactive). In the case of COc1ccc(-n2c(SCC(=O)Nc3sc4c(c3C#N)CCCC4)nnc2-c2ccc(O)cc2)cc1, the viability is reported as 94.1% (inactive). For CNC(=O)Cn1c(=O)n(C)c2ccccc21, the viability was 107% (inactive).

Reference: PubChem BioAssay AID821 (SRMLSC, 2007)
